# Source: PubChem BioAssay
# In the library only some 1.9% were active in any assay of this set; here they are far more common.
# Vif imaging: HIV Vif self-association inhibitors, primary screen, imaging, HEK293T, single point | inhibition, % at 7.49 µM | actives 0.35% (n = 340,000) | AID 602346, 2012 | HEK293T cells, Vif self-association by quenched fluorescence, 24 h; in the data active = inhibition above about 50%, passing the limit was not always enough
# aDG glyco act: activators of alpha-DG glycosylation, primary screen, uHTS, Pro5-aDG cells, AlphaScreen | activation, % at 10 µM | alpha-DG glycosylation AlphaScreen (IIH6); 0% Pro5, 100% B10-LARGE cell signal | actives 0.22% (n = 360,000);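 active = activation of at least 8% versus controls, or a plate z-score of at least 8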;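 note: Pro5 are CHO cells carrying HIG-tagged alpha-DG that lacks glycosylation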
# MsrA act: bovine MsrA enzyme activators, primary screen, biochemical, absorbance, HTS; Methionine sulfoxide reductase A (Bos taurus); activation, % at 10.6 µM; AID 602163, 2012; purified bovine MsrA, absorbance read-out; actives 0.3% (n = 360,000); in the data active = activation above about 7.5%;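 note: 0% = vehicle and 100% = reference activator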
# UCH37 inh: inhibitors of human UCH37 deubiquitinase, primary screen, biochemical, Ub-AMC cleavage, fluorescence; Ubiquitin carboxyl-terminal hydrolase isozyme L5 (Homo sapiens), Q9Y5K5; purified proteasome/UCH37; inhibition, % (test concentration not listed); actives 0.33% (n = 330,000); AID 588478, 2011;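 active = mean inhibition over replicate wells above about 20%, limit read from the data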;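 note: 0% = compound-free wells with enzyme and 100% = wells lacking proteasome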
# Target sequence (Q9Y5K5 whole entry, looked up): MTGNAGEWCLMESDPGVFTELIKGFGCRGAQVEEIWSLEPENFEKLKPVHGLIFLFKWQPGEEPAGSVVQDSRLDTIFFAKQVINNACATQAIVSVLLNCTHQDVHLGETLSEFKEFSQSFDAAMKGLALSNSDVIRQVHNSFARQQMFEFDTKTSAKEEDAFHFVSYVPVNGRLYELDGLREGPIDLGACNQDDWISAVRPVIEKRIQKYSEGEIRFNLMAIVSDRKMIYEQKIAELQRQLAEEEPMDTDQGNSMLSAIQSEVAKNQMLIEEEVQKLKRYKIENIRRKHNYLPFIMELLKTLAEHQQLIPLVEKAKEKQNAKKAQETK
#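 Schedule: 30 min plus 25 min, room temperature / Material: human UCH37 within purified proteasomes / Technique: AMC fluorescence intensity at 355/460 nm / Buffer or medium: pH 7.4 Tris-HCl (50 mM) with ovalbumin, ATP-MgCl2, DTT / Controls: wells without proteasome as full block, compound-free enzyme plus substrate as uninhibited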
# MsrA inhibitor: bovine MsrA enzyme inhibitors, primary screen, biochemical, absorbance, HTS. Methionine sulfoxide reductase A (Bos taurus). AID 651718, 2012. purified bovine MsrA, absorbance read-out. actives 0.75% (n = 360,000). inhibition, % at 15.5 µM;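 note: 0% = vehicle wells with enzyme and 100% = reference inhibitor wells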
# Glyco luc inh: increase of ERlucT glycosylation luciferase signal, primary screen, N-linked glycosylation inhibitor project, D54 ERlucT cells, luminescence, set 2 | D54 ERlucT glycosylation luciferase reporter, 24 h; percent of 100 nM tunicamycin response | reporter increase, % at 12.5 µM | actives 0.23% (n = 360,000);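 active = mean luciferase reporter signal, scaled so untreated is 0 and the glycosylation-blocking control 100, at or above a set limit in every replicate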;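 note: luciferase carries N-glycosylation sites so blocking glycosylation raises the light; 0% = median of neutral control wells and 100% = median of 100 nM tunicamycin wells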
# MsrA conf: bovine MsrA inhibitors, retest, confirmation, biochemical, absorbance, HTS | shares compounds with MsrA inhibitor | purified bovine MsrA, absorbance read-out | inhibition, % at 15.5 µM | actives 41% (n = 2,300);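 note: coupled to thioredoxin reductase with NADPH and selenocystamine and DMSO as substrate; 0% = vehicle only and 100% = full effect of reference inhibitor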
# * marks the source's active call; other numbers are inactive results; i = inactive; / = no result given. Cut-off read from the data, not from the text of the source, unless noted: active = inhibition above about 4.5%; inactive = the rest.
SMILES,Vif imaging,aDG glyco act,MsrA act,UCH37 inh,MsrA inhibitor,Glyco luc inh,MsrA conf
CN(C)CCCN1C(=O)c2cccc3c([N+](=O)[O-])ccc(c23)C1=O,-19,0,-7,-27,18*,57*,10*
COc1ccc(OC)c(C=Nn2c(COc3ccccc3)n[nH]c2=S)c1,/,/,/,-25,/,/,/
CC1CCN(C2=NC(=O)/C(=C/c3cccc(O)c3)S2)CC1,-2,0,-2,6,4.7*,2,2
CCOc1ccc(-c2c(C(=O)NN=Cc3ccc(OC(C)C)cc3)nnn2-c2nonc2N)cc1,/,/,/,-11,/,/,/
COc1cccc(C=NNC(C)=O)c1OC/C=C/c1ccccc1,/,/,/,3,/,/,/
Cc1ccc(S(=O)(=O)c2c(N)n(NC(=O)c3ccco3)c3nc4ccccc4nc23)cc1,-7,0,0,-351,4.8*,-2,2
C=C(C)C1CC=C(C)C(=NNC(=O)c2ccc(NC(=O)c3cccc(C)c3)cc2)C1 (configuration not stated),/,/,/,0,/,/,/
COC(=O)c1ccc(NC(=O)c2cc(-c3ccncc3)nc3ccccc23)cc1,14,0,-3,6,0,13,/
CC(C)CN1C(=O)c2ccccc2C1(O)Cc1ccccc1 (configuration not stated),/,0,-5,-3,0,-1,/
COc1cccc(Nc2nc3ccccc3n3nnnc23)c1,-6,0,-2,-58,8.8*,2,7.9*
CCOC(=O)/C(C#N)=C/Nc1ccccc1NS(=O)(=O)c1cccc(C(C)=O)c1,33,0,-3,26*,6.0*,0,3
CCOc1ccc(OCC)c(S(=O)(=O)NCc2cccnc2)c1,9,0,1,3,0,2,/
CC(C)NC(=S)N/N=C/c1ccc(N2CCOCC2)cc1,-6,0,-4,/,7.0*,-1,5.4*
CC(=O)OCCn1c(C)[n+](CCOC(C)=O)c2cc(Cl)c(Cl)cc21,4,0,-2,1,2,2,/
C=CCN1C(c2ccccc2)=CS/C1=C(\C#N)c1nnc2n1CCCCC2,-4,0,-6,10,4.8*,-1,3
CNc1cncc(-c2cccc(NS(C)(=O)=O)c2)n1,2,0,-2,/,5.8*,-3,4
COc1ccc(/C([O-])=C(/C(=S)Nc2ccc(C)c(C)c2)n2c[n+](C)c3ccccc32)cc1OC,-5,0,-6,11,4.8*,-3,2
Cc1nn(C)c(C)c1CN(C)S(=O)(=O)c1ccc(F)cc1,/,0,-6,3,-1,0,/
COc1ccc(C(=O)/C=C/Nc2cc(C)on2)c(OC)c1,-6,0,-2,6,7.4*,2,5.5*
COc1cc(/C=C/C(=O)Nc2ccc(S(=O)(=O)Nc3ncccn3)cc2)ccc1OCC#N,-2,0,-5,7,4.9*,2,2
NS(=O)(=O)c1ccc(-c2ccc(C=O)o2)cc1,-3,0,-12,5,4.7*,0,3
COc1ccc(C=NOCC(=O)N(Cc2ccccc2)c2ccccc2C(=O)O)cc1,/,/,/,0,/,/,/
COc1ccc(NC(=O)CNC(=O)Cn2c(C)cc3ccccc3c2=O)cc1OC,-14,0,-2,2,0,-2,/
CN1/C(=C/C=C(C#N)C#N)C(C)(C)c2ccccc21,28,0,-11,3,1,1,/
CC(=NO)c1noc(C)c1C(=O)Nc1nccs1,/,/,/,5,/,/,/
SMILES,Vif imaging,aDG glyco act,MsrA act,UCH37 inh,MsrA inhibitor,Glyco luc inh,MsrA conf
NC(=O)N/N=C/c1ccc(-c2ccc(S(=O)(=O)Nc3ncccn3)cc2)o1,-4,0,-2,/,5.7*,4,6.4*
COc1cc(/C=N/Nc2nc3ccccc3[nH]2)cc(OC)c1O,2,1,-7,/,5.1*,-8,4.7*
COc1cc(/C=N/NC(=O)c2ccc(NS(=O)(=O)c3cccs3)cc2)cc(OC)c1O,1,0,-5,/,6.5*,-1,6.4*
CCOC(=O)Cn1nc(C)c(NC(=O)COc2ccc(OC)cc2)c1C,-2,0,-4,1,1,1,/
CCOc1cc(C=NNC(=O)NN=Cc2ccc(O)c(OCC)c2)ccc1O,/,/,/,8,/,/,/
Clc1cccc(Cc2c(-c3cccc(Cl)c3)nc3c4ccccc4ccn23)c1,/,1,-5,/,1,/,/
FC(F)(F)c1ccccc1C=Nn1c(C2CCCCC2)n[nH]c1=S,/,/,/,7,/,/,/
Cc1ccccc1/C=N/n1c(C2CCCCC2)n[nH]c1=S,-4,0,-2,/,14*,1,12*
Cc1noc(C)c1COc1ccc(C(=O)NNC(=O)c2ccccc2)cc1,-11,0,-4,4,-1,23,/
O=c1cc(-c2ccc(O)c(O)c2)oc2c(C3O[C@H](CO)[C@@H](O)[C@H](O)[C@H]3O)c(O)cc(O)c12 (some centres not stated),/,0,-4,5,5.6*,2,4
COc1cc(C=Nn2c(-c3n[nH]c4c3CCC4)n[nH]c2=S)ccc1O,/,/,/,4,/,/,/
CCc1ccc(Nc2nc(C)cc(C)n2)cc1,4,0,-2,3,0,0,/
C/C(=N\Nc1ccc(C(=O)O)cc1)c1ccc(Br)cc1,14,0,-4,/,4.8*,-18,6.4*
O=C(NC(=S)NNC(=O)c1cc2ccccc2cc1O)c1ccco1,0,0,-8,/,6.5*,-1,4
O=C(Nc1ccc(N2CCCCC2)cc1)c1ccc([N+](=O)[O-])o1,16,0,2,5,2,-8,/
CCn1ncc(C=NNC(=O)COc2ccccc2)c1C,/,/,/,0,/,/,/
CC(CC(=O)Nc1ccc(C)c(Cl)c1)=NNC(=O)C1CCCCC1,/,/,/,1,/,/,/
COc1ccc(/C=C2\SC(=O)N(CCNC(=O)C3CSC4(C)CCC(=O)N34)C2=O)cc1 (configuration not stated),-15,0,-8,12,6.4*,2,3
CCOc1ccc(N2CC(C(=O)NCCN3C(=O)S/C(=C/c4cccnc4)C3=O)CC2=O)cc1 (configuration not stated),-17,0,-4,7,5.0*,3,2
Cn1c(=O)n(C)c2cc(/C=C3/SC(=O)N(CC(=O)N4CCOCC4)C3=O)ccc21,17,0,-4,5,4.8*,9,5
O=c1oc2ccccc2c(NC(c2ccccc2)c2ccccc2)c1[N+](=O)[O-],/,0,-14,2,62*,-2,56*
O=C(NCC1CCCO1)C(=O)N/N=C/c1ccc(O)c(Cl)c1 (configuration not stated),15,0,-6,/,5.3*,1,4
CCCCCCCCC(=O)NN=C(C)c1ccc(O)cc1O,/,/,/,-21,/,/,/
